Experimental data from ChEMBL document CHEMBL1152560, “Substituted 2-arylbenzothiazoles as kinase inhibitors: hit-to-lead optimization” (Bioorg Med Chem, 2009).

Tests used:
[1] = tested on: RAF proto-oncogene serine/threonine-protein kinase (Homo sapiens), P04049 [Y340D,Y341D]; experiment: Residual activity of RAF1 Y340D/Y341D mutant at 1 uM by microplate scintillation counting
[2] = biological target: Receptor tyrosine-protein kinase erbB-4 (Homo sapiens) (UniProt Q15303); experiment: Residual activity of ERBB4 at 10 uM by microplate scintillation counting
Chain of Receptor tyrosine-protein kinase erbB-4 (Homo sapiens) (Q15303 whole entry): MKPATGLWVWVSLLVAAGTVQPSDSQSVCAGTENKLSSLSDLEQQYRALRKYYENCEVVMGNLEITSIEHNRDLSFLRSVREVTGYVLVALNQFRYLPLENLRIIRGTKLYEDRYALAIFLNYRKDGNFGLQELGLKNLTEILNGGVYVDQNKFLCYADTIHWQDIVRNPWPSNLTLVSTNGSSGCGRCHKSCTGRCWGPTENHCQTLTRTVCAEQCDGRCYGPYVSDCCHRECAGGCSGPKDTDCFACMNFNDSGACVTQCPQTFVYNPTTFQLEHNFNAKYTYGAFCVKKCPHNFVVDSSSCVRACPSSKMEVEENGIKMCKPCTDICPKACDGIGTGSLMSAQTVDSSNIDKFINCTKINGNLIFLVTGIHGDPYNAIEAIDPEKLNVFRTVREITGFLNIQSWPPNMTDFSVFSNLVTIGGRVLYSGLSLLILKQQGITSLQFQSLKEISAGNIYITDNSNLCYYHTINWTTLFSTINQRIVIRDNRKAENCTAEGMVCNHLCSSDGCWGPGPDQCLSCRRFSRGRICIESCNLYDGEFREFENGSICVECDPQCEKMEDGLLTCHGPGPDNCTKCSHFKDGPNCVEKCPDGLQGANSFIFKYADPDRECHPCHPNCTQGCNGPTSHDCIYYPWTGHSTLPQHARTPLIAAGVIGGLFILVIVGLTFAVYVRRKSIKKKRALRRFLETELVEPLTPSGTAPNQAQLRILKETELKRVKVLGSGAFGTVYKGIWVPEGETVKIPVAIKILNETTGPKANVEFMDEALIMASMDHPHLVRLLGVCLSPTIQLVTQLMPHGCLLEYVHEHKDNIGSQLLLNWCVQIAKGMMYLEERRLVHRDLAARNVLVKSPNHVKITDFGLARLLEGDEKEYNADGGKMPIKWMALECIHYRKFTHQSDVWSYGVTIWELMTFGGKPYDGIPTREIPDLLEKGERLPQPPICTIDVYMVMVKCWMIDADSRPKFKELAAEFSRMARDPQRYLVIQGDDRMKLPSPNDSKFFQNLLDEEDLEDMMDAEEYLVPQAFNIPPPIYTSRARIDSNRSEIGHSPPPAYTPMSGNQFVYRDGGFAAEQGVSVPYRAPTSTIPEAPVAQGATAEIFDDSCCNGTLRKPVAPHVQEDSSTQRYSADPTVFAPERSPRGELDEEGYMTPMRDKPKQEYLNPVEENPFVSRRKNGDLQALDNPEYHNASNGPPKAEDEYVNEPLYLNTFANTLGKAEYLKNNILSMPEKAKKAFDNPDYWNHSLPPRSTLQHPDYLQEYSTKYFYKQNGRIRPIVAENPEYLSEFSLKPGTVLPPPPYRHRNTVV

[3] = biological target: T1, Tyrosine-protein kinase JAK3 (Homo sapiens) (UniProt P52333); experiment: Residual activity of JAK3 at 10 uM by microplate scintillation counting
T1 sequence (whole entry): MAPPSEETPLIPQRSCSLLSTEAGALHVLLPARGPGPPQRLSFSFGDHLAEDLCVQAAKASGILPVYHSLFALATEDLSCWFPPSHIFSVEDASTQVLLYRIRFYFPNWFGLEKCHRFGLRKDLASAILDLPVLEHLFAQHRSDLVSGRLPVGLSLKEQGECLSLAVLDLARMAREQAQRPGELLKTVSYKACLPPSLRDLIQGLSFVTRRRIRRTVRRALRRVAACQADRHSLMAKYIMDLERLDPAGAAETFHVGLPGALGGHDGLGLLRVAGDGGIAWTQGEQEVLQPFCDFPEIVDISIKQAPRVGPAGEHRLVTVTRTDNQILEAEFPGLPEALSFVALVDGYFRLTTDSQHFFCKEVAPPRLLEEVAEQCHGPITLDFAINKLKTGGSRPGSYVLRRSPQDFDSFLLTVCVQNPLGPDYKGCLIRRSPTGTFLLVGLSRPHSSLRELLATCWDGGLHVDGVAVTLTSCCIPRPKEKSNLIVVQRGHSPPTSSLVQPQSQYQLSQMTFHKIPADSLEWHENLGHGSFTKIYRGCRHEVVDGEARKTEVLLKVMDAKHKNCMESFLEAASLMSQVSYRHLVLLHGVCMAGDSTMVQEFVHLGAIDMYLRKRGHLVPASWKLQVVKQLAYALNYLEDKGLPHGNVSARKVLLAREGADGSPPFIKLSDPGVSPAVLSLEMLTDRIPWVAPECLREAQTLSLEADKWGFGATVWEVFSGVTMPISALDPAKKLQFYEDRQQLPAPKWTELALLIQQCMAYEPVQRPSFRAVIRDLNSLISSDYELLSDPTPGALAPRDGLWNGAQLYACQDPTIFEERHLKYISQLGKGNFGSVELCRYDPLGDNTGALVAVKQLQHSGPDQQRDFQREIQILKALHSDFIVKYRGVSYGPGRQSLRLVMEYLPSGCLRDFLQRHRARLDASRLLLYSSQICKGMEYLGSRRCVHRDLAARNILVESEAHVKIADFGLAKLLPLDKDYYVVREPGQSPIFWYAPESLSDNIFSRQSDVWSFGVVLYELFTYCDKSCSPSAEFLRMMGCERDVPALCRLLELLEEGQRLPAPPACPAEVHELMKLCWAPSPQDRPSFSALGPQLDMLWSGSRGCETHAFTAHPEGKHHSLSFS

[4] = biological target: T2, Calcium/calmodulin-dependent protein kinase type IV (Homo sapiens) (UniProt Q16566); experiment: Residual activity of CAMK4 at 1 uM by microplate scintillation counting
T2 sequence (whole entry): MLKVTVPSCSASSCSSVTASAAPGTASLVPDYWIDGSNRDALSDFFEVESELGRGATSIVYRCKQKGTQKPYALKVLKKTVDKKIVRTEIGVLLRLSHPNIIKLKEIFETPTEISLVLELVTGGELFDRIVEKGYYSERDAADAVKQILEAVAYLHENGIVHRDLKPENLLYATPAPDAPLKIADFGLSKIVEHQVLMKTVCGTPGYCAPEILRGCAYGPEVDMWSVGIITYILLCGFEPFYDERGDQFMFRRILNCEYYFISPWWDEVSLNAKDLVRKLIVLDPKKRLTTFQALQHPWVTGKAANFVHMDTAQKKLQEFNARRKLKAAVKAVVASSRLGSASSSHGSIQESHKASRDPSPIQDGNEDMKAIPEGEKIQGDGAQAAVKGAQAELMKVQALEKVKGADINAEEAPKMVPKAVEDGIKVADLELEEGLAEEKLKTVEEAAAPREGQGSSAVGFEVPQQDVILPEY

[5] = biological target: T3, Serine/threonine-protein kinase BRSK1 (Homo sapiens) (UniProt Q8TDC3); experiment: Residual activity of BRSK1 at 0.1 uM by microplate scintillation counting
T3 sequence (whole entry): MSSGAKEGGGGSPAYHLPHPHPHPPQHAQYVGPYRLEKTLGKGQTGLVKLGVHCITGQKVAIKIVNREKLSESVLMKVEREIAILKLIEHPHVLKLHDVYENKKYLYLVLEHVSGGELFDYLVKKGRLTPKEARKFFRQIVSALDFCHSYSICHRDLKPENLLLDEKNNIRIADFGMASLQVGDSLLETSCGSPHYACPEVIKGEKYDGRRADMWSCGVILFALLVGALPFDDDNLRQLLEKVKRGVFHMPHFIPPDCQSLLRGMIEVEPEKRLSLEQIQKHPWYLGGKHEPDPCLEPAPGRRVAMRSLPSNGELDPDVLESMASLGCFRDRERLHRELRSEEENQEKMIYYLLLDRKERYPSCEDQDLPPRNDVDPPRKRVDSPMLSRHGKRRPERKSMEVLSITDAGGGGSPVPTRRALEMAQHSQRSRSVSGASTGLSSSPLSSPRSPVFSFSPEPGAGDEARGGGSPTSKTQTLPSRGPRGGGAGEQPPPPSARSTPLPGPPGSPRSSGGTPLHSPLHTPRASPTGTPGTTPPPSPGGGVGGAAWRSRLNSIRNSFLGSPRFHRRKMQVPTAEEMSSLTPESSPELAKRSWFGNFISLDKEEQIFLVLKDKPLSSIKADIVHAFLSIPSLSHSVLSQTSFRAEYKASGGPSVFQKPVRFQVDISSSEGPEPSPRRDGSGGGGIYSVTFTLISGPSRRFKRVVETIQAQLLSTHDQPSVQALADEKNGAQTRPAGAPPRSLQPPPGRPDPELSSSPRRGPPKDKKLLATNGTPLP

[6] = biological target: Platelet-derived growth factor receptor beta (Homo sapiens, UniProt P09619); experiment: Inhibition of PDGFRbeta in human HCT116 cells by cellular phosphorylation assay; assay type: cell-based, HCT-116
Chain of Platelet-derived growth factor receptor beta (P09619 whole entry): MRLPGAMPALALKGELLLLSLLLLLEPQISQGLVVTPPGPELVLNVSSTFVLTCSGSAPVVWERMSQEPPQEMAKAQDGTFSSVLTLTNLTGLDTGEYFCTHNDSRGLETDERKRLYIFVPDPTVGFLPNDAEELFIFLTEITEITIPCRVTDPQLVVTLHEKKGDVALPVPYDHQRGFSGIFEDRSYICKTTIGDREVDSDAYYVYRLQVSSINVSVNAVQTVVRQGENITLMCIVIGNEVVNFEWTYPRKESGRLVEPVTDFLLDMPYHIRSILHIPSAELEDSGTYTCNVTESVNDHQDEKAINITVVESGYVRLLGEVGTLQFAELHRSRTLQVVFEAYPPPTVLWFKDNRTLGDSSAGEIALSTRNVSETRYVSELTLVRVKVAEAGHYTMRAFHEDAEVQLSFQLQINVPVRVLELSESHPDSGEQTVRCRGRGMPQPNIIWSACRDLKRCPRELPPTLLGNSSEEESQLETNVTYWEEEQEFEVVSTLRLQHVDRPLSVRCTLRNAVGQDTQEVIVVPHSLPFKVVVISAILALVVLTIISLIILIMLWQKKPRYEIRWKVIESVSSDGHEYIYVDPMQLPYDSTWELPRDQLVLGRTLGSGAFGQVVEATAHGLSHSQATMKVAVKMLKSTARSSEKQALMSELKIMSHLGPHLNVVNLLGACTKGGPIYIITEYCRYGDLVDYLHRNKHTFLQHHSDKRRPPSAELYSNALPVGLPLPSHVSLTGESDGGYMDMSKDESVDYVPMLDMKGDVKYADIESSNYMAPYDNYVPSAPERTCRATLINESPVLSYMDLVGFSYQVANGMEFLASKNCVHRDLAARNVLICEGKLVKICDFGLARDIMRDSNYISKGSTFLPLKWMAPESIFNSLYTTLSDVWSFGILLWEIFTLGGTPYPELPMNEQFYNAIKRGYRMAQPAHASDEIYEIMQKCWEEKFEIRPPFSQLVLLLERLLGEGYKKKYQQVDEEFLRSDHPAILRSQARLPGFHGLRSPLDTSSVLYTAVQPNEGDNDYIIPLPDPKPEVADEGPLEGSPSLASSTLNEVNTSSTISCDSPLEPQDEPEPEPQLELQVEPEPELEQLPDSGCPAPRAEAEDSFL
Method in brief: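 Cells expressing PDGFRβ were treated with compound, then stimulated to give maximal autophosphorylation in controls. Cells were lysed, and receptor phosphorylation was quantified by sandwich ELISA with a receptor-specific capture antibody and an anti-phosphotyrosine antibody. EC50 from a sigmoidal curve relative to the stimulated high control. Nine concentrations, 1 nM–10 μM in half-log steps, each in duplicate.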

[7] = biological target: Epidermal growth factor receptor (Homo sapiens, UniProt P00533); experiment: Inhibition of EGFR in human HCT116 cells by cellular phosphorylation assay
Chain of Epidermal growth factor receptor (P00533 whole entry): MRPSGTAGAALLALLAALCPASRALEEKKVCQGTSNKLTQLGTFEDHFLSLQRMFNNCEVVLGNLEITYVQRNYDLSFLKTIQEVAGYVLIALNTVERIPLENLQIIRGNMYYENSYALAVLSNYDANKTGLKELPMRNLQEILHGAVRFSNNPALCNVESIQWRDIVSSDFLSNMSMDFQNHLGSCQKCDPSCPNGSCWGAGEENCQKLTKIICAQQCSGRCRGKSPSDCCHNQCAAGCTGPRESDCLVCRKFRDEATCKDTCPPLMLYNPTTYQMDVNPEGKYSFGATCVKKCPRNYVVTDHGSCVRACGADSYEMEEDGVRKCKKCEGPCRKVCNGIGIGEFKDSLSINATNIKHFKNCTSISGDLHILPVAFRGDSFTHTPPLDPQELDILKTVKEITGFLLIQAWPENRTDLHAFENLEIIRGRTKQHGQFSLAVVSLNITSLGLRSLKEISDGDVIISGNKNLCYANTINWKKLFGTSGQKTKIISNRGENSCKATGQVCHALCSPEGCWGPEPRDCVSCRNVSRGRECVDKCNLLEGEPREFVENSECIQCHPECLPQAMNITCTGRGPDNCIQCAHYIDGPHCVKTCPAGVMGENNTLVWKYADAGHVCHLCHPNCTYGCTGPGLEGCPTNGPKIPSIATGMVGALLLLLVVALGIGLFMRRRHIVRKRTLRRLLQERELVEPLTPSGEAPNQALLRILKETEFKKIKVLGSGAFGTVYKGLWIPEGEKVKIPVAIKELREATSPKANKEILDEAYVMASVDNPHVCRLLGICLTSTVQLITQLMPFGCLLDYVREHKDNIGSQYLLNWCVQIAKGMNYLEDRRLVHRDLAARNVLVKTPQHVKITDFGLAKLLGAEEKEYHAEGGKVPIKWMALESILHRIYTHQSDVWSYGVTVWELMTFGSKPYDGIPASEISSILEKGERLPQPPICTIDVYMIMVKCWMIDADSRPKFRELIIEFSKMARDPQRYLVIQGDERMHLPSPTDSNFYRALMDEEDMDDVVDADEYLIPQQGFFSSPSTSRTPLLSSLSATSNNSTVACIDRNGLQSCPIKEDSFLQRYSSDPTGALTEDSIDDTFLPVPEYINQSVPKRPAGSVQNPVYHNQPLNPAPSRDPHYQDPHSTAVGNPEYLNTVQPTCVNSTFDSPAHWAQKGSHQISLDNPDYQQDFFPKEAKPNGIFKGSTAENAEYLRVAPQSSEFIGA

residual activity [1] [%] | residual activity [2] [%] | residual activity [3] [%] | residual activity [4] [%] | residual activity [5] [%] | EC50 [6] [nM] | EC50 [7] [nM] | SMILES
90 | 116 | 68 | 97 | 94 | 2000 |  | COc1cc2c(Oc3ccc(-c4nc5ccccc5s4)cc3)ncnc2cc1OCCCN1CCCC1
97 | 118 | 63 | 100 | 95 | 170 |  | COc1cc2c(Oc3ccc(-c4nc5ccccc5s4)cc3)ncnc2cc1OCCCN1CCN(C)CC1
104 | 54 | 53 | 103 | 85 |  | > 10000 | COc1cc2c(Oc3ccc(-c4nc5ccccc5s4)cc3F)ncnc2cc1OCCCN1CCN(C)CC1
